In ChEMBL document CHEMBL1123634, “Design, synthesis, and testing of potential antisickling agents. 10. (2,2-Dimethylchroman-6-yl)alkanoic acids” (1987):

Assays:
Type in all cases: functional
Homo sapiens [1] = organism: Homo sapiens; assay: Antigelling activity expressed as ratio of soluble sickle hemoglobin (HbS) of compound (g/dL) and that of control at 10 mM concentration
Method in brief: (§1)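 Hofrichter-type solubility assay: HbS (final around 24 g/100 mL) incubated with drug at 5, 10, 20 and 40 mM, dithionite as deoxygenant. Drugs taken up as sodium salts (2 equiv NaHCO3) in 0.15 M phosphate buffer pH 7.4, 0.18 M stock, some with N-methylpiperazine added for solubility. Each spin run includes a no-drug dHbS control and a 40 mM phenylalanine control. Ratio is soluble HbS with drug (g/dL) over soluble HbS control (g/dL). Values are averages of duplicate runs.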

Homo sapiens [2] = organism: Homo sapiens; assay: Antigelling activity expressed as ratio of soluble sickle hemoglobin (HbS) of compound (g/dL) and that of control at 5 mM concentration.; method in brief: as §1
Homo sapiens [3] = organism: Homo sapiens; assay: Antigelling activity expressed as ratio of soluble sickle hemoglobin (HbS) of compound (g/dL) and that of control at 20 mM concentration; method in brief: as §1
Homo sapiens [4] = organism: Homo sapiens; assay: Antigelling activity expressed as ratio of soluble sickle hemoglobin (HbS) of compound (g/dL) and that of control at 40 mM concentration.; method in brief: as §1
Homo sapiens [5] = organism: Homo sapiens; assay: Antigelling activity expressed as ratio of soluble sickle hemoglobin (HbS) of compound (g/dL) and that of control at 40 mM concentration; method in brief: as §1
Homo sapiens [6] = organism: Homo sapiens; assay: Antigelling activity expressed as ratio of soluble sickle hemoglobin (HbS) of compound (g/dL) and that of control at 20 mM concentration.; method in brief: as §1
Homo sapiens [7] = organism: Homo sapiens; assay: Antigelling activity expressed as ratio of soluble sickle hemoglobin (HbS) of compound (g/dL) and that of control at 5 mM concentration; method in brief: as §1
Homo sapiens [8] = organism: Homo sapiens; assay: Antigelling activity expressed as ratio of soluble sickle hemoglobin (HbS) of compound (g/dL) and that of control at 10 mM concentration.; method in brief: as §1

Compound	Activity (Homo sapiens [1])	Activity (Homo sapiens [2])	Activity (Homo sapiens [3])	Activity (Homo sapiens [4])	Activity (Homo sapiens [5])	Activity (Homo sapiens [6])	Activity (Homo sapiens [7])	Activity (Homo sapiens [8])
CC(C)(Oc1ccc(Cl)cc1)C(=O)O [CLOFIBRIC ACID]	1.064	1.018	1.155	1.302	–	–	–	–
CC(=O)OC(C/C(C)=C/C(=O)O)c1ccc2c(c1)CCC(C)(C)O2 (configuration not stated)	1.03	1.01	–	–	1.188	1.085	–	–
N[C@@H](Cc1ccccc1)C(=O)O [PHENYLALANINE]	–	–	–	–	1.178	1.093	1.036	1.048
CC1(C)CCc2cc(CCC(=O)O)ccc2O1	1.077	1.045	1.164	–	1.297	–	–	–
CC1(C)CCc2cc(CCCC(=O)O)ccc2O1	1.086	–	1.144	–	1.299	–	1.052	–
CC1(C)CCc2cc(C(=O)O)ccc2O1	1.043	–	1.108	1.226	–	–	1.044	–
CC(C(=O)O)c1ccc2c(c1)CCC(C)(C)O2 (configuration not stated)	1.028	1.011	1.095	–	1.21	–	–	–
Cc1ccc(C)c(OCCCC(C)(C)C(=O)O)c1 [GEMFIBROZIL]	–	–	1.117	–	1.234	–	1.04	1.073
